Here are results for 20 compounds from ChEMBL document CHEMBL4765263, “Design, synthesis, biological evaluation of 6-(2-amino-1H-benzo[d]imidazole-6-yl)quinazolin-4(3H)-one derivatives as novel anticancer agents with Aurora kinase inhibition” (Eur J Med Chem, 2020).

One data set deals with MDA-MB-231. As to the kind of experiment: Cytotoxicity against human MDA-MB-231 cells assessed as reduction in cell viability incubated for 72 hrs by MTT assay. The data set is classed as functional, cell-based. To be noted: MDA-MB-231, 72 h. Put shortly: (§1)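 MTT viability assay. Cells kept in DMEM with 10% FBS at 37 °C and 5% CO2. Seeded at 5×10^3 cells per well and exposed to a range of compound concentrations from 20 mM DMSO stocks. IC50 is the mean of triplicate measurements.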
For orientation: Tetrazolium assays rely on reduction of a dye to a coloured formazan, in cell work by metabolically active cells.

The next data set has as its system PC-3. As to the kind of experiment: Cytotoxicity against human PC-3 cells assessed as reduction in cell viability incubated for 72 hrs by MTT assay. The data set is classed as functional, cell-based. The settings on record: PC-3, 72 h. The essentials: as §1
For the next data set, the system named is SH-SY5Y. As to the kind of experiment: Cytotoxicity against human SH-SY5Y cells assessed as reduction in cell viability incubated for 72 hrs by MTT assay. Type of data set: functional, cell-based. The essentials: as §1
Data set [1] in a line: Solubility of compound in water. The data set is classed as physicochemical. To be noted: buffer.
In a further data set the target is T1, Aurora kinase A (Homo sapiens, UniProt O14965).
T1 sequence (O14965 whole entry): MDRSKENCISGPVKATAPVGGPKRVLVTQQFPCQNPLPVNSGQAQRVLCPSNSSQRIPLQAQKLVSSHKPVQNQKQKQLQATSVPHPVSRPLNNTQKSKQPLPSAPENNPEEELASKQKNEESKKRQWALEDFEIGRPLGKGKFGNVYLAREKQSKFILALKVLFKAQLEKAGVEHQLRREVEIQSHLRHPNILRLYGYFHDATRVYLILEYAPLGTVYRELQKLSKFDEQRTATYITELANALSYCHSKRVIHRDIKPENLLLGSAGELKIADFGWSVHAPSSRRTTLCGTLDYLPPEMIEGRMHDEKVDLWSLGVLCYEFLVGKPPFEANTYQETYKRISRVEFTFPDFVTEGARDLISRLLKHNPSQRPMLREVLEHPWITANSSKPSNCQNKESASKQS
As to the kind of experiment: Inhibition of Aurora A (unknown origin) incubated for 1 hrs by HTRF assay. On the technique in general: Time-resolved FRET reads energy transfer from a long-lived donor to a nearby acceptor.

For another data set, the target named is Aurora kinase B (Homo sapiens, UniProt Q96GD4). Kind of data set: Inhibition of Aurora B (unknown origin) incubated for 1 hrs by HTRF assay.
Chain of Aurora kinase B (Q96GD4 whole entry): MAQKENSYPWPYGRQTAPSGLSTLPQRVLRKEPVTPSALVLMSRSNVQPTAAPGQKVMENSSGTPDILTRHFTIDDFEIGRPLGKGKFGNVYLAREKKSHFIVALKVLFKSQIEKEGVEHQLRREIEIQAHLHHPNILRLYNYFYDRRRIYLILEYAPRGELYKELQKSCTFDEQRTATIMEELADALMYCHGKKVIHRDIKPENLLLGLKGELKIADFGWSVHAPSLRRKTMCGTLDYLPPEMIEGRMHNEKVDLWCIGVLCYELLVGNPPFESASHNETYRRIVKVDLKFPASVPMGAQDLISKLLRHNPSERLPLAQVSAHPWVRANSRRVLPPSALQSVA

`O=C(Nc1nc2ccc(-c3ccc4ncn(CCN5CCOCC5)c(=O)c4c3)cc2[nH]1)N1CCOCC1`: the IC50 in the data set with MDA-MB-231, in the data set on PC-3 and with SH-SY5Y was above 20 µM each time.

As for `CCC(=O)Nc1nc2ccc(-c3ccc4ncn(CCN5CCCCC5)c(=O)c4c3)cc2[nH]1`, the IC50 (usually the concentration needed to halve the response being measured) in the data set on MDA-MB-231 came to 1.23 µM; in the data set on PC-3, 6.57 µM; with SH-SY5Y it was 4.02 µM.

For `CCC(=O)Nc1nc2ccc(-c3ccc4ncn(CC(=O)N5CCOCC5)c(=O)c4c3)cc2[nH]1`, the IC50 in the data set with MDA-MB-231, in the data set on PC-3 and in the data set on SH-SY5Y was above 20 µM each time.

In the case of `CCC(=O)Nc1nc2ccc(-c3ccc4nc(CN5CCOCC5)n(C)c(=O)c4c3)cc2[nH]1`, the IC50 in the data set on MDA-MB-231 was determined as 0.94 µM; in the data set with PC-3, 1.65 µM; in the data set on SH-SY5Y, 1.08 µM.

In the case of `CCCCn1cnc2ccc(-c3ccc4nc(NC(=O)CC)[nH]c4c3)cc2c1=O`, the IC50 in the data set with MDA-MB-231, in the data set with PC-3 and in the data set on SH-SY5Y was above 20 µM in each case.

Turning to `CCS(=O)(=O)Nc1nc2ccc(-c3ccc4ncn(CCN5CCOCC5)c(=O)c4c3)cc2[nH]1`, the IC50 in the data set with MDA-MB-231, in the data set on PC-3 and in the data set on SH-SY5Y was above 20 µM in each case.

With `Cc1cc(Nc2cc(N3CCN(C)CC3)nc(/C=C/c3ccccc3)n2)n[nH]1` [ENMD-2076], the figures for the half-inhibitory concentration (IC50) in the data set on MDA-MB-231 and in the data set with PC-3 were 0.48 µM and 0.67 µM, respectively.

In the case of `CCC(=O)Nc1nc2ccc(-c3ccc4ncn(C)c(=O)c4c3)cc2[nH]1`, the figures for the IC50 in the data set with MDA-MB-231, in the data set with PC-3 and with SH-SY5Y were 13.5 µM, above 20 µM and 18.1 µM, respectively.

With `CCN(CC)C(=O)Nc1nc2ccc(-c3ccc4ncn(CCN5CCOCC5)c(=O)c4c3)cc2[nH]1`, the concentration for half-maximal inhibition (IC50) in the data set with MDA-MB-231 came to 1.76 µM; in the data set on PC-3 it was 8.13 µM; with SH-SY5Y, 2.52 µM. For the same compound, the solubility result in data set [1] was “Soluble”.

As to `O=C(Nc1nc2ccc(-c3ccc4ncn(CCN5CCOCC5)c(=O)c4c3)cc2[nH]1)c1ccccc1`, the IC50 with MDA-MB-231, in the data set on PC-3 and in the data set with SH-SY5Y was above 20 µM throughout.

Regarding `CCCCC(=O)Nc1nc2ccc(-c3ccc4ncn(CCN5CCOCC5)c(=O)c4c3)cc2[nH]1`, the IC50 was found to be 3.85 µM in the data set on MDA-MB-231, 6.54 µM with PC-3 and 4.19 µM with SH-SY5Y.

On to `CCC(=O)Nc1nc2ccc(-c3ccc4ncn(CCc5c[nH]c6ccccc56)c(=O)c4c3)cc2[nH]1`, for which the IC50 in the data set with MDA-MB-231 is 0.55 µM; with PC-3, 1.67 µM; in the data set with SH-SY5Y it was 1.23 µM; against Aurora kinase A it was 27.1 nM; against Aurora kinase B, 330 nM. For the same compound, the solubility entry in data set [1] is “Insoluble”.

Regarding `CCS(=O)(=O)Nc1nc2ccc(-c3ccc4ncn(CC(=O)N5CCOCC5)c(=O)c4c3)cc2[nH]1`, the IC50 in the data set on MDA-MB-231, with PC-3 and in the data set with SH-SY5Y was above 20 µM throughout.

As to `O=C(Nc1nc2ccc(-c3ccc4ncn(CCN5CCOCC5)c(=O)c4c3)cc2[nH]1)C1CCCCC1`, the values for the IC50 with MDA-MB-231, in the data set on PC-3 and with SH-SY5Y were 10.2 µM, 16.5 µM and 14.2 µM, respectively.

On to `O=C(Nc1nc2ccc(-c3ccc4ncn(CCN5CCOCC5)c(=O)c4c3)cc2[nH]1)C1CC1`, for which the figures for the IC50 in the data set on MDA-MB-231, in the data set on PC-3 and in the data set with SH-SY5Y were 1.61 µM, 11.2 µM and 7.33 µM, respectively.

Consider `CCC(=O)Nc1nc2ccc(-c3ccc4ncn(CCCN5CCOCC5)c(=O)c4c3)cc2[nH]1`, for which the IC50 in the data set with MDA-MB-231 amounted to 1.22 µM; in the data set with PC-3, 3.21 µM; in the data set with SH-SY5Y it was 1.68 µM.

As to `COC(=O)Nc1nc2ccc(-c3ccc4ncn(CCN5CCOCC5)c(=O)c4c3)cc2[nH]1`, the IC50 in the data set on MDA-MB-231, in the data set on PC-3 and with SH-SY5Y was above 20 µM throughout. Further, the solubility entry in data set [1] is listed as “Soluble”.

For `CCC(=O)Nc1nc2ccc(-c3ccc4nc(CN5CCN(C(=O)CC)CC5)n(C)c(=O)c4c3)cc2[nH]1`, the IC50 was above 20 µM in the data set with MDA-MB-231, above 20 µM in the data set with PC-3 and 5.49 µM with SH-SY5Y.

As to `CN(C)C(=O)Nc1nc2ccc(-c3ccc4ncn(CCN5CCOCC5)c(=O)c4c3)cc2[nH]1`, the values for the half-maximal inhibitory concentration (IC50) in the data set on MDA-MB-231, in the data set on PC-3 and in the data set with SH-SY5Y were 4.85 µM, 6.45 µM and 3.92 µM, respectively. Further, in data set [1], the solubility result is reported as “Soluble”.

Take `CCS(=O)(=O)Nc1nc2ccc(-c3ccc4ncn(C)c(=O)c4c3)cc2[nH]1`: the IC50 in the data set with MDA-MB-231, in the data set on PC-3 and with SH-SY5Y was above 20 µM throughout.
